Activity calls are given as the source filed them. The rule behind the calls is not given here.
How the values were obtained:
[1] = system: Klebsiella pneumoniae; assay: Antibacterial activity against Klebsiella pneumoniae B9 assessed as inhibition of bacterial growth incubated for 16 hrs by broth microdilution method; type: functional
Method in brief: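 Broth microdilution in CAMHB. Six-hour culture diluted to 5×10^5 CFU/mL, compound added from DMSO stock, two-fold serial dilution. MIC is the lowest concentration giving 90% growth inhibition versus untreated wells. Run in duplicate, repeated at least twice.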

[2] = system: Klebsiella pneumoniae; assay: Potentiation of colistin-induced antibacterial activity against colistin resistant Klebsiella pneumoniae B9 assessed as colistin MIC at 5 uM incubated for 16 hrs by broth microdilution method; type: functional
Method in brief: (§1)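 Bacteria grown 6 h in CAMHB, diluted to 5×10^5 CFU/mL. Fixed adjuvant concentration added from DMSO stock; an undosed aliquot gives the colistin MIC alone. Colistin serially two-fold diluted in the compound-dosed suspension. MIC taken at 90% growth inhibition versus untreated wells. Fold change is colistin MIC alone over MIC with adjuvant. Duplicate, repeated at least twice.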

[3] = system: Acinetobacter baumannii; assay: Potentiation of colistin-induced antimicrobial activity against colistin resistant Acinetobacter baumannii 3941 assessed as assessed as colistin MIC at 5 uM incubated for 16 hrs by broth microdilution method; type: functional; method in brief: as §1
[4] = system: Klebsiella pneumoniae; assay: Potentiation of colistin-induced antibacterial activity against colistin-resistant Klebsiella pneumoniae B9 assessed as fold change in colistin MIC at 3 uM incubated for 16 hrs by broth microdilution method; type: functional; method in brief: as §1
[5] = system: Klebsiella pneumoniae; assay: Potentiation of colistin-induced antibacterial activity against colistin resistant Klebsiella pneumoniae F2210291 harbouring mcr-1 gene assessed as colistin MIC at 5 uM incubated for 16 hrs by broth microdilution method; type: functional; method in brief: as §1
[6] = system: Klebsiella pneumoniae; assay: Potentiation of colistin-induced antibacterial activity against colistin-resistant Klebsiella pneumoniae B9 assessed as fold change in colistin MIC at 5 uM incubated for 16 hrs by broth microdilution method; type: functional; method in brief: as §1
[7] = system: Acinetobacter baumannii; assay: Antimicrobial activity against colistin resistant Acinetobacter baumannii 3941 assessed as inhibition of microbial growth incubated for 16 hrs by broth microdilution method; type: functional, organism-based
Method in brief: (§2)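 Bacteria grown 6 h in cation-adjusted Mueller Hinton broth (CAMHB), subcultured to 5×10^5 CFU/mL. Compound added from DMSO stock and serially two-fold diluted in the culture. Incubated stationary at 37 °C for 16 h. MIC taken as the lowest concentration giving 90% growth inhibition versus untreated wells. Duplicate, repeated at least twice.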

[8] = system: Klebsiella pneumoniae; assay: Potentiation of colistin-induced antibacterial activity against colistin-resistant Klebsiella pneumoniae B9 assessed as fold change in colistin MIC at 1 uM incubated for 16 hrs by broth microdilution method; type: functional; method in brief: as §1
[9] = system: Escherichia coli; assay: Potentiation of colistin-induced antimicrobial activity against colistin resistant Escherichia coli 25922 harbouring mcr-1 gene assessed as colistin MIC at 5 uM incubated for 16 hrs by broth microdilution method; type: functional; method in brief: as §1
[10] = system: Pseudomonas aeruginosa; assay: Antimicrobial activity against colistin resistant Pseudomonas aeruginosa TRPA 162 assessed as inhibition of microbial growth incubated for 16 hrs by broth microdilution method; type: functional, organism-based; method in brief: as §2
[11] = system: Klebsiella pneumoniae; assay: Potentiation of colistin-induced antibacterial activity against colistin-resistant Klebsiella pneumoniae B9 assessed as colistin MIC at 1 uM incubated for 16 hrs by broth microdilution method; type: functional; method in brief: as §1
[12] = system: Escherichia coli; assay: Antimicrobial activity against colistin resistant Escherichia coli 25922 harbouring mcr-1 gene assessed as inhibition of microbial growth incubated for 16 hrs by broth microdilution method; type: functional, organism-based; method in brief: as §2
[13] = system: Klebsiella pneumoniae; assay: Potentiation of colistin-induced antibacterial activity against colistin resistant Klebsiella pneumoniae C3 assessed as colistin MIC at 5 uM incubated for 16 hrs by broth microdilution method; type: functional; method in brief: as §1
[14] = system: Klebsiella pneumoniae; assay: Potentiation of colistin-induced antibacterial activity against colistin-resistant Klebsiella pneumoniae B9 assessed as colistin MIC at 3 uM incubated for 16 hrs by broth microdilution method; type: functional; method in brief: as §1
[15] = system: Pseudomonas aeruginosa; assay: Potentiation of colistin-induced antimicrobial activity against colistin-resistant Pseudomonas aeruginosa TRPA 162 assessed as colistin MIC at 5 uM incubated for 16 hrs by broth microdilution method; type: functional; method in brief: as §1
[16] = system: Klebsiella pneumoniae; assay: Potentiation of colistin-induced antibacterial activity against colistin resistant Klebsiella pneumoniae I2 assessed as colistin MIC at 5 uM incubated for 16 hrs by broth microdilution method; type: functional; method in brief: as §1
[17] = system: Klebsiella pneumoniae; assay: Potentiation of colistin-induced antibacterial activity against colistin resistant Klebsiella pneumoniae F9 assessed as colistin MIC at 5 uM incubated for 16 hrs by broth microdilution method; type: functional; method in brief: as §1

| Structure (SMILES) | MIC [1] | MIC [2] | fold change (FC) [6] | other results |
| --- | --- | --- | --- | --- |
| O=C1Nc2cc(Br)ccc2/C1=C1/Nc2c(cccc2-c2ccccc2)/C1=N\O | > 200 µM | > 16 µg/mL |  |  |
| O=C1Nc2cc(F)ccc2/C1=C1/Nc2ccccc2/C1=N\O | > 200 µM | > 16 µg/mL |  |  |
| O=C1Nc2cc(Br)ccc2/C1=C1/Nc2c(Cl)cc(Cl)cc2/C1=N\O | > 200 µM | > 16 µg/mL |  |  |
| O=C1Nc2cc(Br)ccc2/C1=C1/Nc2c(Br)cccc2/C1=N\O | > 200 µM | 1 µg/mL | 512 | MIC [3]: > 16 µg/mL; fold change (FC) [4]: 256; MIC [5]: 2 µg/mL; Activity [7]: inactive; fold change (FC) [8]: 16; MIC [9]: 1 µg/mL; Activity [10]: inactive; MIC [11]: 32 µg/mL; Activity [12]: inactive; MIC [13]: 4 µg/mL; MIC [14]: 2 µg/mL; MIC [15]: > 16 µg/mL; MIC [16]: 4 µg/mL; MIC [17]: 4 µg/mL |
| O=C1Nc2ccccc2/C1=C1/Nc2c(Cl)cccc2/C1=N\O | > 200 µM | > 16 µg/mL |  |  |
| O=C1Nc2cc(Br)ccc2/C1=C1/Nc2ccc(F)cc2/C1=N\O | > 200 µM | 2 µg/mL | 256 | fold change (FC) [4]: 16; MIC [11]: > 64 µg/mL; MIC [14]: 32 µg/mL |
| O=C1Nc2cc(Br)ccc2/C1=C1/Nc2cc(Cl)c(Cl)cc2/C1=N\O | > 200 µM | > 16 µg/mL |  |  |
| O=C1Nc2cc(Br)ccc2/C1=C1/Nc2cc(F)ccc2/C1=N\O | > 200 µM | > 16 µg/mL |  |  |
| Cc1ccc2c(c1)NC(=O)/C2=C1\Nc2ccccc2\C1=N/O | > 200 µM | > 16 µg/mL |  |  |
| O=C1Nc2ccccc2/C1=C1/Nc2ccccc2/C1=N\O | > 200 µM | > 16 µg/mL |  |  |
| Cc1cccc2c1NC(=C1\C(=O)Nc3cc(Br)ccc31)/C2=N/O | > 200 µM | 4 µg/mL | 128 |  |
| O=C1Nc2cc(Br)ccc2/C1=C1/Nc2ccc(-c3ccccc3)cc2/C1=N\O | > 200 µM | > 16 µg/mL |  |  |
| O=C1Nc2cc(Br)ccc2/C1=C1/Nc2c(F)cccc2/C1=N\O | > 200 µM | 2 µg/mL | 256 | MIC [3]: > 16 µg/mL; fold change (FC) [4]: 256; MIC [5]: 2 µg/mL; Activity [7]: inactive; MIC [9]: 2 µg/mL; Activity [10]: inactive; MIC [11]: > 64 µg/mL; Activity [12]: inactive; MIC [13]: 4 µg/mL; MIC [14]: 2 µg/mL; MIC [15]: > 16 µg/mL; MIC [16]: 4 µg/mL; MIC [17]: 4 µg/mL |
| O=C1Nc2ccc(Br)cc2/C1=C1/Nc2ccccc2/C1=N\O [INDIRUBIN 2] | > 200 µM | > 16 µg/mL |  |  |
| O=C1Nc2cc(Br)ccc2/C1=C1/Nc2c(cccc2C(F)(F)F)/C1=N\O | > 200 µM | 2 µg/mL | 256 | fold change (FC) [4]: 128; MIC [11]: 64 µg/mL; MIC [14]: 4 µg/mL |
